Results of several laboratories.
MTNR1A: Melatonin receptor type 1A (MTNR1A, Homo sapiens, UniProt P48039)

Nc1ncc(-c2nc(N3CCOCC3)nc(N3CCOCC3)n2)c(C(F)F)n1  remaining binding (Serine/threonine-protein kinase DCLK3 (DCLK3, Homo sapiens, UniProt Q9C098); binding, competition with immobilised ligand; 10 µM): 73%
C#Cc1n[nH]c2c(-c3cn([C@@H](C)c4ccccn4)c(=O)[nH]c3=O)cc(F)cc12  inhibition (Rho-associated protein kinase 2 (ROCK2, Homo sapiens, UniProt O75116); enzyme activity, inhibitor; 0.1 µM): 1.2%
CCC(N)Cc1cc(OC)c(COC)cc1OC (stereo not drawn)  Emax (5-hydroxytryptamine receptor 2C (HTR2C, Homo sapiens, UniProt P28335); G protein activation, agonist, BRET): 82%
COc1ccc2[nH]cc(CCNC(=O)CI)c2c1  Emax (MTNR1A; GTPγS binding, agonist, radiometric; cell membranes): 83%
CN[C@@]1(c2ccccc2Cl)CCCCC1=O  inhibition (Fatty-acid amide hydrolase 1 (FAAH, Homo sapiens, UniProt O00519); enzyme activity, inhibitor; 30 µM): 11%
COc1ncccc1-c1cnn2ccc(N3CCN(C(=O)OC(C)C)CC3)nc12  remaining binding (Serine/threonine-protein kinase ULK3 (ULK3, Homo sapiens, UniProt Q6PHR2); binding, competition with immobilised ligand; 1 µM): 54%
COc1ccc2cccc(C(CO)CNC(=O)CF)c2c1 (stereo not drawn)  Emax (MTNR1A; GTPγS binding, agonist, radiometric; cell membranes): 47%
CCN(CC)CCCC[C@H](NC(=O)[C@H](CC(C)C)NC(=O)[C@H](C)NC(=O)[C@H](Cc1ccccc1)NC(=O)c1ccc(C(C)(C)C)cc1)C(=O)N[C@@H](CO)C(=O)OC  remaining binding (B2 bradykinin receptor (BDKRB2, Homo sapiens, UniProt P30411); ligand displacement, radioligand; 10 µM): 107%
Cc1nn(C)cc1-c1nc2c(N3CCN(Cc4ccc(Cl)cc4)CC3)c(Cl)cnc2[nH]1  remaining binding (Receptor-type tyrosine-protein kinase FLT3 (FLT3, Homo sapiens, UniProt P36888); binding, competition with immobilised ligand; 1 µM): 0.4%
